Source: PMC5788303 (Journal of medicinal chemistry, 2017)

What was measured:
[1] = In vivo pharmacokinetics in mice, 10 mg/kg i.p.; parameters: species or system mouse
native AMPA receptors = assay: Radioligand binding at native AMPA receptors; conditions: read-out: AMPA IC50; [3H]AMPA, rat synaptosomes
Outline: (§1)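 Native receptors in rat brain synaptosomes: AMPA labelled with [3H]AMPA, KA with [3H]KA, NMDA with [3H]CGP-39653. Recombinant homomeric rat GluK1-3 labelled with [3H]KA. IC50 and Ki values derived from displacement data.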

GluN1/GluN2D = GluN1/GluN2D (Rattus norvegicus, UniProt Q62645); assay: Two-electrode voltage-clamp electrophysiology, Xenopus oocytes, GluN1/GluN2D; assay type: biochemical; conditions: 100 μM glycine and 1 μM Glu
Outline: (§2)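 Rat GluN1 and GluN2A-D cRNAs injected 1:2 into Xenopus oocytes, held at 18 °C in Barth's solution. Recorded at room temperature 2–6 days later in 90 mM NaCl, 1 mM KCl, 10 mM HEPES, 0.5 mM BaCl2, 0.01 mM EDTA (pH 7.4), −40 mV. Currents evoked by 100 μM glycine plus Glu: 10 μM (2A), 3 μM (2B, 2C), 1 μM (2D). Per-oocyte Hill fits, mean ± SEM.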

[2] = In situ mouse brain perfusion; assay type: in vivo
Outline: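 Adult male mice, 25 ± 5 g, anaesthetised with i.p. ketamine 120 mg/kg plus xylazine. Right external carotid ligated; right common carotid cannulated with a 100 IU/mL heparin-filled catheter. Perfused with 100 μM test compound at 37 °C and 2.5 mL/min for 60 s, then washed 2 s with 4 °C drug-free buffer. Brain level measured (detection limit 5 pmol/g).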

native KA receptors = assay: Radioligand binding at native KA receptors; conditions: [3H]KA, rat synaptosomes
Outline: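 Native kainate receptors in rat brain synaptosomes were labelled with [3H]KA, and displacement by the test compound was measured. IC50 and Ki values were derived from the binding data.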

Abcc4 (Mrp4) = assay: Transporter protein expression by SRM/MRM LC-MS/MS, Abcc4; assay type: cell-based, mouse; conditions: 10 μM, 48 h, HCC cell crude membrane fraction
[3] = tested on: NMDA receptors in murine HCC cells; assay: Calcium imaging of NMDA-induced Ca2+ transients in murine HCC cells; assay type: cell-based, mouse; conditions: 150 μM NMDA
Abcc2 (Mrp2) = assay: Transporter protein expression by SRM/MRM LC-MS/MS, Abcc2; assay type: cell-based, mouse; conditions: 10 μM, HCC cell crude membrane fraction
GluN1/GluN2A = GluN1/GluN2A (Rattus norvegicus, UniProt Q00959); assay: Two-electrode voltage-clamp electrophysiology, Xenopus oocytes, GluN1/GluN2A; assay type: biochemical; conditions: 100 μM glycine and 10 μM Glu
Outline: as §2

Slc2a1 (Glut1) = assay: Transporter protein expression by SRM/MRM LC-MS/MS, Slc2a1; assay type: cell-based, mouse; conditions: 10 μM, 48 h, HCC cell crude membrane fraction
Abcb1 (Pgp) = assay: Transporter protein expression by SRM/MRM LC-MS/MS, Abcb1; assay type: cell-based, mouse; conditions: 10 μM, 48 h, HCC cell crude membrane fraction
Slc7a5 (Lat1) = assay: Transporter protein expression by SRM/MRM LC-MS/MS, Slc7a5; assay type: cell-based, mouse; conditions: 10 μM, 48 h, HCC cell crude membrane fraction
GluN1/GluN2C = GluN1/GluN2C (Rattus norvegicus, UniProt Q00961); assay: Two-electrode voltage-clamp electrophysiology, Xenopus oocytes, GluN1/GluN2C; assay type: biochemical; conditions: 100 μM glycine and 3 μM Glu
Outline: as §2

GluN1/GluN2B = GluN1/GluN2B (Rattus norvegicus, UniProt Q00960); assay: Two-electrode voltage-clamp electrophysiology, Xenopus oocytes, GluN1/GluN2B; assay type: biochemical; conditions: 100 μM glycine and 3 μM Glu
Outline: as §2

Abcg2 (Bcrp) = assay: Transporter protein expression by SRM/MRM LC-MS/MS, Abcg2; assay type: cell-based, mouse; conditions: 10 μM, 48 h, HCC cell crude membrane fraction
iGluRs = assay: Binding affinity at iGluRs; parameters: species or system rat; conditions: native iGluRs and homomeric GluK1-3
Outline: as §1

native NMDA receptors = assay: Radioligand binding at native NMDA receptors; parameters: species or system rat; conditions: compared with 1l / 1n
mouse HCC cells = assay: Anti-proliferative activity in vitro; assay type: cell-based; conditions: 72 h
Outline: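 Mouse Nras-driven p53−/− HCC cells in DMEM with 2 mM L-glutamine, 10% heat-inactivated FBS and penicillin/streptomycin. Cells seeded at 2×10^4/well on collagen-coated plates and used one day later. Test compound given at 0.1–200 μM, or at 1, 2.5, 5 and 10 μM with or without a 100 μM second test compound, for 72 h with daily medium change. Viability read by resazurin fluorescence (ex 560/em 590 nm). IC50 by nonlinear regression, mean ± SEM.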

GluN1/GluN2B, sequence (Q00960 27-1482, other chains not shown): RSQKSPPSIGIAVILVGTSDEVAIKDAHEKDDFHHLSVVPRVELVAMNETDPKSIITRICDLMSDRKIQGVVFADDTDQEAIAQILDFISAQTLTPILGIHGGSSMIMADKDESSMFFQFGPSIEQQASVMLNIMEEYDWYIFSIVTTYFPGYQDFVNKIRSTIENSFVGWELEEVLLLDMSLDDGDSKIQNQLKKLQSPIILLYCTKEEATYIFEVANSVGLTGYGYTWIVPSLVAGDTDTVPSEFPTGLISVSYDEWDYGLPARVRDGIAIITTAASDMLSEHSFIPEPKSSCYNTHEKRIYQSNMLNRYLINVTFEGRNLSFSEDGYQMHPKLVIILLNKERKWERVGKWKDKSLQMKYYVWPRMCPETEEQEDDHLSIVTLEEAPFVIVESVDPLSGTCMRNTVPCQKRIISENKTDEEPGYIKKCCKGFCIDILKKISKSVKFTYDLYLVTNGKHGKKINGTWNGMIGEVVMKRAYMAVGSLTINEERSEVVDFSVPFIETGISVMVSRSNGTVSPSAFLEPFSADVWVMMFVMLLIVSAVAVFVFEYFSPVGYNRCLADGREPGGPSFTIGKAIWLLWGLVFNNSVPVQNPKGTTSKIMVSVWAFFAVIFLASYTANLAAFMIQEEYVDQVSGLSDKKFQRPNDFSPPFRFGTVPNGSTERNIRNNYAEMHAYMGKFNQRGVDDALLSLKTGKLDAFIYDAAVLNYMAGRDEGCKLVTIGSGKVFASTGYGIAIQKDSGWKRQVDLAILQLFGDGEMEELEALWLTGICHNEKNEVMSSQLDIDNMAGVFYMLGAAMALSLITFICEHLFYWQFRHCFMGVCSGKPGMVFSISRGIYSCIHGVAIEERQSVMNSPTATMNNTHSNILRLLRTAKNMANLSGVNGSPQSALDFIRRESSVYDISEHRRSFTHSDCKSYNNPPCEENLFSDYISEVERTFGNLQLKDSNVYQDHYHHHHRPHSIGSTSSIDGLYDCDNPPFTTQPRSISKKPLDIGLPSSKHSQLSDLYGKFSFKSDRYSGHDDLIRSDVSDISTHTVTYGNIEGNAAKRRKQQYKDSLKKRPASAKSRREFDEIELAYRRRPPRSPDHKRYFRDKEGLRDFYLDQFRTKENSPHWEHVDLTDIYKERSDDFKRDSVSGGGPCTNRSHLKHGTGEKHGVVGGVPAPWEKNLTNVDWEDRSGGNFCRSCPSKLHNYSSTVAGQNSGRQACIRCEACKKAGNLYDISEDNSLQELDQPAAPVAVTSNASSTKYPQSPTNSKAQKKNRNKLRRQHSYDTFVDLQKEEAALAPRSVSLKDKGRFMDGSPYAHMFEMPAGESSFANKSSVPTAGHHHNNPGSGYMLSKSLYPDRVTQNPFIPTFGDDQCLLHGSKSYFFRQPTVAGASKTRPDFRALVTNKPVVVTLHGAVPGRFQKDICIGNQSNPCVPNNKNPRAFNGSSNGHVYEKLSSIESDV
GluN1/GluN2D, sequence (Q62645 28-1323, other chains not shown): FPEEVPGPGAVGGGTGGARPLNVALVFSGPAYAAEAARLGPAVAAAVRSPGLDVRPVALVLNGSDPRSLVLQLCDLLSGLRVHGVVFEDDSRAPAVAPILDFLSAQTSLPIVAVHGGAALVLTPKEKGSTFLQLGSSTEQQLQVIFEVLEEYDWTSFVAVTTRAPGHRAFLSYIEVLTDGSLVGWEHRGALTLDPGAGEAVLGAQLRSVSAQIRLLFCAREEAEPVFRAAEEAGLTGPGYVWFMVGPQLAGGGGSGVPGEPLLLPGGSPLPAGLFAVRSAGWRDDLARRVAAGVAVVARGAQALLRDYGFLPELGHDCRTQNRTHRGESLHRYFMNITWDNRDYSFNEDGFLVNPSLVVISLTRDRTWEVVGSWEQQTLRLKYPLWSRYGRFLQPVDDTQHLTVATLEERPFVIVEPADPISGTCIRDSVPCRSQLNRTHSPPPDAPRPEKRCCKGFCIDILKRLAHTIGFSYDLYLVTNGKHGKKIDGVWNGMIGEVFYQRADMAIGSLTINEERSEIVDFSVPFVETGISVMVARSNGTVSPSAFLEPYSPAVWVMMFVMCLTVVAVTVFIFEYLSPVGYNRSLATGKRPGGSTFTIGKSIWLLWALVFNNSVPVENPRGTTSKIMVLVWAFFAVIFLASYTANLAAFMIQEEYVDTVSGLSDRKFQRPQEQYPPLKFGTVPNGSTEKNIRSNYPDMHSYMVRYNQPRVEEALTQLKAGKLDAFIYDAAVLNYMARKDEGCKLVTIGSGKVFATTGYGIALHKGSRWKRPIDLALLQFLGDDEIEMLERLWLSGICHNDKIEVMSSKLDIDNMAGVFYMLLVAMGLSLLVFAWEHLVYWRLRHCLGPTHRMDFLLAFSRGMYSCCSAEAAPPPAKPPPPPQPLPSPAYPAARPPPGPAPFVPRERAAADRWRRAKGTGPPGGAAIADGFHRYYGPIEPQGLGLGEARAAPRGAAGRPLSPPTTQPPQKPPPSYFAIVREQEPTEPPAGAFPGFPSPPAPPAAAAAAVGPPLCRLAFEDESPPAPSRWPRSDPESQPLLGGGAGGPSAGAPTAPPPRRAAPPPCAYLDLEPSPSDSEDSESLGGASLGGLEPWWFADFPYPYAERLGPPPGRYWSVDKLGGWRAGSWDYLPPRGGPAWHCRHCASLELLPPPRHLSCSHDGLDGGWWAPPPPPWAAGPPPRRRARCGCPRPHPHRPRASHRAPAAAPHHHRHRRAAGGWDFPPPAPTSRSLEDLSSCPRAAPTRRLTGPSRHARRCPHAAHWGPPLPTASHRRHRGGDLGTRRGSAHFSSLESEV
GluN1/GluN2C, sequence (Q00961 20-1237, other chains not shown): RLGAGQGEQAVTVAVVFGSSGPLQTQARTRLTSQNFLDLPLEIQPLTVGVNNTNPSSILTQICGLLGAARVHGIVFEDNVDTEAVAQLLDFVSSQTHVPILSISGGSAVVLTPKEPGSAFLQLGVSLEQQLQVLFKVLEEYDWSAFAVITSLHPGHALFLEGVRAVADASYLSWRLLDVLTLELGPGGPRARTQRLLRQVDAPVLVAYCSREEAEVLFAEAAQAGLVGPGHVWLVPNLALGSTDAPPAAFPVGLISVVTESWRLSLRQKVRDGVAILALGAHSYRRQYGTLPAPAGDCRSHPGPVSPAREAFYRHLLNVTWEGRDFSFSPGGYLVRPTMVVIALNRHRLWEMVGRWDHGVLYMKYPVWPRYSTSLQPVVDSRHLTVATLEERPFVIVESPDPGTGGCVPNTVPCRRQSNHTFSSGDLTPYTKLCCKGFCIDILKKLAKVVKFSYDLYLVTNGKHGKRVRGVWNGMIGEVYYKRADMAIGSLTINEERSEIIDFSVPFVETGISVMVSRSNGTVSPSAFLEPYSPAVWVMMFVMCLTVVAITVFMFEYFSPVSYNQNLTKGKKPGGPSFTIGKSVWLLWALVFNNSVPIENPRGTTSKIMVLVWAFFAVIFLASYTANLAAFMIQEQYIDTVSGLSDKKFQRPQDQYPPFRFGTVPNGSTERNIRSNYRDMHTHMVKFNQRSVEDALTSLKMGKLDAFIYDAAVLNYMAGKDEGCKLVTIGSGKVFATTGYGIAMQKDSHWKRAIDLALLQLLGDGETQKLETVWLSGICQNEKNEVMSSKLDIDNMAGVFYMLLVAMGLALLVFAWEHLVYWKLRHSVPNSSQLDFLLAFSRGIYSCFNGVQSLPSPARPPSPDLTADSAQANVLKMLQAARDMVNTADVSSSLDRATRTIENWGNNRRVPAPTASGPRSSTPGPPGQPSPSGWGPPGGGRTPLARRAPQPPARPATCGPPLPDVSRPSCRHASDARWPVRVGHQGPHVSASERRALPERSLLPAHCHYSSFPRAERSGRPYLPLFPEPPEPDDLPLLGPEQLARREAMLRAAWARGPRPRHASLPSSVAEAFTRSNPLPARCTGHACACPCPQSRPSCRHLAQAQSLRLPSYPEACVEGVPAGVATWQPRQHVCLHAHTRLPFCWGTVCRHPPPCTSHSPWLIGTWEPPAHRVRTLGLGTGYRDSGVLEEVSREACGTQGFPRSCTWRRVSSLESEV

With `Cl.O=C(O)c1cc([C@H]2CCN[C@@H]2C(=O)O)ccc1Cl` [1l, (2S,3R)-3-(3-Carboxy-4-chlorophenyl)pyrrolidine-2-carboxylic acid hydrochloride] the “changes in the behavior of the mice after injection” value ([1]; 10 mg/kg i.p.) was “no observable changes in the behavior”, the brain concentration ([1]; 30 min after 10 mg/kg i.p.) was 0.3 nmol/g and the brain concentration ([1]; 60 min after 10 mg/kg i.p.) was 0.1 nmol/g. For the same compound, the IC50 (native AMPA receptors) was > 100 µM, the “nH (Hillslope)” value (GluN1/GluN2D) was 1.3 and the “brain concentration following perfusion” value ([2]; perfusion with 100 μM of the compound, detection limit of analytical method) was < 5 pmol/g. For the same compound, the “KA IC50” value (native KA receptors) was >100 µM, the “Abcc4 (Mrp4) protein expression level” value (Abcc4 (Mrp4)) was 0.27 ± 0.04 fmol/μg of total protein and the “inhibition of NMDA-induced intracellular Ca2+ transients” value ([3]; compound at 25 and 41 μM) was “inhibit NMDA activation significantly”. The Abcc2 protein expression (Abcc2 (Mrp2)) was “below the lower limit of quantification”, the “nH (Hillslope)” value (GluN1/GluN2A) was 1.3 and the “Slc2a1 (Glut1) protein expression level” value (Slc2a1 (Glut1)) was 13.2± 0.53 fmol/μg of total protein. For the same compound, the “Abcb1 (Pgp) protein expression level” value (Abcb1 (Pgp)) was 0.39± 0.06 fmol/μg of total protein, the “Slc7a5 (Lat1) protein expression level” value (Slc7a5 (Lat1)) was 5.72± 1.61 fmol/μg of total protein and the “nH (Hillslope)” value (GluN1/GluN2C) was 1.0. For the same compound, the “nH (Hillslope)” value (GluN1/GluN2B) was 1.3 and the “Abcg2 (Bcrp) protein expression level” value (Abcg2 (Bcrp)) was 1.24± 0.13 fmol/μg of total protein.
With `O=C(O)c1cc([C@H]2CCN[C@@H]2C(=O)O)ccc1F` [1k, (2S,3R)-2-Carboxy-3-(3-carboxy-4-fluorophenyl)pyrrolidin-1-ium chloride] the IC50 (native AMPA receptors) was > 100 µM.
With `Cl.N#Cc1cccc([C@H]2CCN[C@@H]2C(=O)O)c1` [1g, (2S,3R)-3-(3-Cyanophenyl)pyrrolidine-2-carboxylic acid hydrochloride] the IC50 (native AMPA receptors) was > 100 µM and the “KA IC50” value (native KA receptors) was >100 µM.
For `Cl.Cl.Nc1cccc([C@H]2CCN[C@@H]2C(=O)O)c1` [1f, (2S,3R)-3-(3-Aminophenyl)pyrrolidine-2-carboxylic acid dihydrochloride], the IC50 (native AMPA receptors) was > 100 µM and the “KA IC50” value (native KA receptors) was >100 µM.
In the case of `Cl.O=C(O)c1cc([C@H]2CCN[C@@H]2C(=O)O)ccc1Br` [1n, (2S,3R)-3-(3-Carboxy-4-bromophenyl)pyrrolidine-2-carboxylic acid hydrochloride], the IC50 (native AMPA receptors) is reported as > 100 µM and the “KA IC50” value (native KA receptors) is reported as >100 µM.
For `O=C(O)[C@H]1NCC[C@@H]1c1ccc(O)c(O)c1` [1j, (2S,3R)-3-(3,4-Dihydroxyphenyl)pyrrolidine-2-carboxylic acid], the IC50 (native AMPA receptors) was > 100 µM and the “KA IC50” value (native KA receptors) was >100 µM.
With `Cl.NC(=O)c1cccc([C@H]2CCN[C@@H]2C(=O)O)c1` [1h, (2S,3R)-3-(3-Carbamoylphenyl)-2-carboxypyrrolidin-1-ium chloride] the IC50 (native AMPA receptors) was > 100 µM, the “KA IC50” value (native KA receptors) was >100 µM and the “IC50 or Ki at the iGluRs” value (iGluRs) was > 100 µM.
For `Cl.O=C(O)[C@H]1NCC[C@@H]1c1cccc(C(F)(F)F)c1` [1e, (2S,3R)-2-Carboxy-3-(3-(trifluoromethyl)phenyl)pyrrolidin-1-ium chloride], the IC50 (native AMPA receptors) was > 100 µM and the “KA IC50” value (native KA receptors) was >100 µM.
In the case of `Cl.O=C(O)[C@H]1NCC[C@@H]1c1cccc(Cl)c1` [1d, (2S,3R)-2-Carboxy-3-(3-chlorophenyl)pyrrolidin-1-ium chloride], the IC50 (native AMPA receptors) is reported as > 100 µM and the “KA IC50” value (native KA receptors) is reported as >100 µM.
For `O=C(O)c1cccc([C@H]2CCN[C@@H]2C(=O)O)c1` [1a, (2S,3R)-3-(3-Carboxyphenyl)pyrrolidine-2-Carboxylic Acid], the BBB penetration ([2]; mouse in situ brain perfusion) was “does not penetrate the BBB”.
In the case of `Cl.O=C(O)[C@H]1NCC[C@@H]1c1cccc(B(O)O)c1` [1i, (2S,3R)-3-(3-Boronophenyl)pyrrolidine-2-carboxylic acid hydrochloride], the IC50 (native AMPA receptors) is reported as > 100 µM, the “KA IC50” value (native KA receptors) is reported as >100 µM and the “IC50 or Ki at the iGluRs” value (iGluRs) is reported as > 100 µM.
In the case of `Cc1ccc([C@H]2CCN[C@@H]2C(=O)O)cc1C(=O)O.Cl` [1m, (2S,3R)-3-(3-Carboxy-4-methylphenyl)pyrrolidine-2-carboxylic acid hydrochloride], the IC50 (native AMPA receptors) is reported as > 100 µM, the “KA IC50” value (native KA receptors) is reported as >100 µM and the “drop in binding affinity for native NMDA receptors” value (native NMDA receptors) is reported as 30 fold.
Work on `CNC(=O)c1cc(Oc2ccc(NC(=O)Nc3ccc(Cl)c(C(F)(F)F)c3)cc2)ccn1` [sorafenib] yielded an IC50 (mouse HCC cells; read-out: IC50 on HCC cell viability) of 7.4 ± 1.7 µM, a viability at 1 µM (mouse HCC cells; read-out: cell viability) of 88 ± 3% and a viability at 2.5 µM (mouse HCC cells; read-out: cell viability) of 82 ± 3%. For the same compound, the viability at 5 µM (mouse HCC cells; read-out: cell viability) was 72 ± 1% and the viability at 10 µM (mouse HCC cells; read-out: cell viability) was 31 ± 2%.
For `N[C@H](CCCP(=O)(O)O)C(=O)O` [D-AP5, reference compound], the “inhibition of NMDA-induced intracellular Ca2+ transients” value ([3]; compound at 20 μM) was “inhibit NMDA activation significantly”.
